# From ChEMBL document CHEMBL2429834, “Potent histone deacetylase inhibitors derived from 4-(aminomethyl)-N-hydroxybenzamide with high selectivity for the HDAC6 isoform” (J Med Chem, 2013)
# Columns and labels:
# [1] = Selectivity ratio of IC50 for HDAC1/2 in human HeLa cell nuclear extract to IC50 for N-terminal GST-tagged recombinant HDAC6 (unknown origin); format: cell-based
# Procedure, shortened: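 HDAC6 leg: 1 nM GST-HDAC6 with 8 μM Ac-Arg-Gly-Lys(Ac)-AMC. Nuclear-extract leg: 30 μg/mL HeLa nuclear extract (mainly HDAC1/2) with 20 μM of the same substrate in 50 mM Tris-Cl, 137 mM NaCl, 2.7 mM KCl, 1 mM MgCl2, pH 8.0.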
# Histone deacetylase 5 = Histone deacetylase 5 (Homo sapiens, UniProt Q9UQL6); test: Inhibition of C-terminal His6x-tagged recombinant human HDAC5 (657 to 1123) expressed in baculovirus using acetyl-Lys(trifluoroacetyl)-AMC as substrate after 1 hr by fluorescence plate reader analysis
# Chain of Histone deacetylase 5 (Q9UQL6 whole entry): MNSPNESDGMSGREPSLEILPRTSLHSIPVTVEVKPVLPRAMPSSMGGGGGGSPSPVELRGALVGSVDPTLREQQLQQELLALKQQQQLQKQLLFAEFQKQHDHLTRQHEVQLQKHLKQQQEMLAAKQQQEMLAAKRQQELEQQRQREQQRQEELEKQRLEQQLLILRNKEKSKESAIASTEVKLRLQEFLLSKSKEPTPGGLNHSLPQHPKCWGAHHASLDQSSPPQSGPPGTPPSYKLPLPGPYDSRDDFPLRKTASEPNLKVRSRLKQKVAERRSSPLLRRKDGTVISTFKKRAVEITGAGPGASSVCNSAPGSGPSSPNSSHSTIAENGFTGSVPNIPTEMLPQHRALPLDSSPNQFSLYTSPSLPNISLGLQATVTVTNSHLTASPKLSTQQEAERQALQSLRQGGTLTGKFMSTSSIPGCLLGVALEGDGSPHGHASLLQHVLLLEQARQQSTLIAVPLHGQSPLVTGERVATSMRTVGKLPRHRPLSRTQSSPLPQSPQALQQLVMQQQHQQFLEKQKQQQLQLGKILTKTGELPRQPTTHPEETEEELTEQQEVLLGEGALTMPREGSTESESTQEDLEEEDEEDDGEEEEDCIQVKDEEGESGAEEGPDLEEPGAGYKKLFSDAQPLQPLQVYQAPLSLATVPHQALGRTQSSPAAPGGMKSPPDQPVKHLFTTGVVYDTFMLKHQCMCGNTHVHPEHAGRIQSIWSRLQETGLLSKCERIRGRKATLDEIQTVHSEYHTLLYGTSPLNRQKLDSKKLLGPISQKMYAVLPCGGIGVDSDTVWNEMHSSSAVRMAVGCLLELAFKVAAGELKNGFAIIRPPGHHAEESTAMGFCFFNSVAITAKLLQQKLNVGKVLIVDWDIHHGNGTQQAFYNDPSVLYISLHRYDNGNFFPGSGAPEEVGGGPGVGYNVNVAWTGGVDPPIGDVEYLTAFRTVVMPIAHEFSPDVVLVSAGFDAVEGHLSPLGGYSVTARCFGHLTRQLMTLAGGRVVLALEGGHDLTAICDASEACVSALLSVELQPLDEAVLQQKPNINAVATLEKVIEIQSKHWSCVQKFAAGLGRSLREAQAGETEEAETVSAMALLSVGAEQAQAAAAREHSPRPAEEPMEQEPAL
# [2] = target: T1, Protein deacetylase HDAC6 (Homo sapiens) (UniProt Q9UBN7); test: Inhibition of HDAC6 in human HeLa cells using acetyl tubulin as substrate assessed as Ac-Lys accumulation in nuclear histones at 20 uM after 24 hrs by immunofluorescence assay relative to control
# T1 sequence (whole entry): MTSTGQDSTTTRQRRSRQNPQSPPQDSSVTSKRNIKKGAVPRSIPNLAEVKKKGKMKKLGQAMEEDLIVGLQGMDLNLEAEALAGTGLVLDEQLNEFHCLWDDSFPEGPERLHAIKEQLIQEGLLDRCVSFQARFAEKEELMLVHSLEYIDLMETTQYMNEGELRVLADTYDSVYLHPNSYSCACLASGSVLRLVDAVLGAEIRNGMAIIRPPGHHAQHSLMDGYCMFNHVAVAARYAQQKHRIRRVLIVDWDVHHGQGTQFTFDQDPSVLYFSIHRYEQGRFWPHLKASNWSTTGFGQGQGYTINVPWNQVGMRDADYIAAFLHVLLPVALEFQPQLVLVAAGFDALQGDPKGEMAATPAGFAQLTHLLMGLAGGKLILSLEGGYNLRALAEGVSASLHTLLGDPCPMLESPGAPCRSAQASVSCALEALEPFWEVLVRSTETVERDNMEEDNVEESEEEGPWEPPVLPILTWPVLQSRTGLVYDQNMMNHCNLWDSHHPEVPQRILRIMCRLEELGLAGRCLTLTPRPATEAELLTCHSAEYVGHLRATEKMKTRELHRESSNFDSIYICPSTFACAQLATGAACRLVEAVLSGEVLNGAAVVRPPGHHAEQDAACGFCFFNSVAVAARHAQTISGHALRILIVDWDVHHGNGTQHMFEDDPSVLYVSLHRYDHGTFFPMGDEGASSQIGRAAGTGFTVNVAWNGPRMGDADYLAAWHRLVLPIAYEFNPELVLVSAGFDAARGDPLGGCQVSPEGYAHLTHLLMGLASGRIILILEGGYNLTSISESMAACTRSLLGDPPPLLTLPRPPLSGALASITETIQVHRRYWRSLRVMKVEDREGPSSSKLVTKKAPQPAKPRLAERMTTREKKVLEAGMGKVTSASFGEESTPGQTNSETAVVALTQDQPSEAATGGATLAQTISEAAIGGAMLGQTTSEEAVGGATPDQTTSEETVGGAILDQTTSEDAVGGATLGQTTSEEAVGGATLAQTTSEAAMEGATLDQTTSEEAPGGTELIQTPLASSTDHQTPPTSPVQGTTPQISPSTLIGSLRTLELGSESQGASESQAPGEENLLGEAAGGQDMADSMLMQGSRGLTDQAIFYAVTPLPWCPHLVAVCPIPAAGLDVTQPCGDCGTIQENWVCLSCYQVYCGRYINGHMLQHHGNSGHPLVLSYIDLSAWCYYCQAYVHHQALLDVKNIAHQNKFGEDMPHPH
# Histone deacetylase 8 = target: T2, Histone deacetylase 8 (Homo sapiens, UniProt Q9BY41); test: Inhibition of full length C-terminal His6x-tagged recombinant human HDAC8 expressed in baculovirus using Arg-His-Lys(Ac)-Lys(Ac) as substrate after 1 hr by fluorescence plate reader analysis
# T2 sequence (Q9BY41 whole entry): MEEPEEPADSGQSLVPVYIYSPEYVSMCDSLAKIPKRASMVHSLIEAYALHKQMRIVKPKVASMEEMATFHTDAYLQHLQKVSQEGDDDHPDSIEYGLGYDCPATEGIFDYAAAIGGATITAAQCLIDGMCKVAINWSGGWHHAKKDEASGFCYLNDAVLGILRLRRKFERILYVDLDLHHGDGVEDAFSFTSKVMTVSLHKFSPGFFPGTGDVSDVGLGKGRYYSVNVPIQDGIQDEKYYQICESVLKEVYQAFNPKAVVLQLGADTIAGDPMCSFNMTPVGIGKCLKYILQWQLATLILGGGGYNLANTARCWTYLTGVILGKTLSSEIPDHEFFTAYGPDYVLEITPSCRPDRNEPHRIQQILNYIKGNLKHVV
# Histone deacetylase 4 = Histone deacetylase 4 (Homo sapiens, UniProt P56524); test: Inhibition of N-terminal GST-tagged recombinant human HDAC4 (627 to 1085) expressed in baculovirus using acetyl-Lys(trifluoroacetyl)-AMC as substrate after 2 hrs by fluorescence plate reader analysis
# Chain of Histone deacetylase 4 (P56524 whole entry): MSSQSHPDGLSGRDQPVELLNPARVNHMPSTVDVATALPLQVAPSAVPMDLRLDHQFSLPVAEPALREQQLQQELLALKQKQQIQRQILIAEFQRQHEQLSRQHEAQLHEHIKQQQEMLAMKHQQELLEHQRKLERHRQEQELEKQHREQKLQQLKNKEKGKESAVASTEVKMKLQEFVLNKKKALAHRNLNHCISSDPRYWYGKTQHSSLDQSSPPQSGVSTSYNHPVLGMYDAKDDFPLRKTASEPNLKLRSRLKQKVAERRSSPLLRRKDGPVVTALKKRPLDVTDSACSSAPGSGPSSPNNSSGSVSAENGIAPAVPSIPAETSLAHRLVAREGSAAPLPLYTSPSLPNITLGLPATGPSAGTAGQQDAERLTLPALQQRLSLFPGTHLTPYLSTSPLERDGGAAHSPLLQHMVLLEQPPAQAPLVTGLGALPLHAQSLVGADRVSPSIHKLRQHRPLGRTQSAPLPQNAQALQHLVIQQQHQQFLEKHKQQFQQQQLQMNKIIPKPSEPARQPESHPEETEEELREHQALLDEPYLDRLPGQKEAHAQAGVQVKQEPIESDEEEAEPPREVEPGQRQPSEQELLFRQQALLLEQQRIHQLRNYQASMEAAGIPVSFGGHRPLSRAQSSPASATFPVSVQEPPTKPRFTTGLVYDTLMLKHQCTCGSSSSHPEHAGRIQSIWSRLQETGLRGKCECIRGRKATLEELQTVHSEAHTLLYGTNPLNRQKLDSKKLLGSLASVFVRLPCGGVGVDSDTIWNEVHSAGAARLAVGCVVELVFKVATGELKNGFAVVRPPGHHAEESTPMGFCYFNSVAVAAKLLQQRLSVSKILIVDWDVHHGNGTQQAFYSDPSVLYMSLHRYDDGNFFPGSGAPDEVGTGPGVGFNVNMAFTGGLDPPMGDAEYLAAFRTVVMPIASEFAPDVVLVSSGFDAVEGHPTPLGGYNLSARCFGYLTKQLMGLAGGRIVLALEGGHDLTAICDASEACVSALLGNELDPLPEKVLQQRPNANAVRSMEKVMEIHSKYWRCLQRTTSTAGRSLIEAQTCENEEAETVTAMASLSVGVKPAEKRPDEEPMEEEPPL
# Histone deacetylase 2 = Histone deacetylase 2 (Homo sapiens, UniProt Q92769); test: Inhibition of full length C-terminal His6x-tagged recombinant human HDAC2 expressed in baculovirus using Arg-His-Lys-Lys (Ac) as substrate after 2 hrs by fluorescence plate reader analysis
# Chain of Histone deacetylase 2 (Q92769 whole entry): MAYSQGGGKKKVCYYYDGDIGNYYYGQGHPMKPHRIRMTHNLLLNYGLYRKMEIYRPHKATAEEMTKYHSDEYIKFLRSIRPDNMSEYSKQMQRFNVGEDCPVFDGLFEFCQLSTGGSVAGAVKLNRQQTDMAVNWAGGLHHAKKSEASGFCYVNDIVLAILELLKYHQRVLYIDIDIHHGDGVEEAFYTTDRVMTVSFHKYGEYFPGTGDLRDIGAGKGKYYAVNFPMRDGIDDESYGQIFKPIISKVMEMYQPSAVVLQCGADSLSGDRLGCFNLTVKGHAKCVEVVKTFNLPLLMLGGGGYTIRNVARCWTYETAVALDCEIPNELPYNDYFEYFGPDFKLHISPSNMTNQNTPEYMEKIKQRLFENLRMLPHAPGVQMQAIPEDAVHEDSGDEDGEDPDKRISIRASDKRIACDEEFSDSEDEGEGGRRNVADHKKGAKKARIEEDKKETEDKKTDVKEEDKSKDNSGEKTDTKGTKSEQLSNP
# [3] = target: T3, Polyamine deacetylase HDAC10 (Homo sapiens, UniProt Q969S8); test: Inhibition of N-terminal GST-tagged recombinant human HDAC10 (1 to 481) expressed in baculovirus using Arg-His-Lys-Lys (Ac) as substrate after 1 hr by fluorescence plate reader analysis
# T3 sequence (Q969S8 whole entry): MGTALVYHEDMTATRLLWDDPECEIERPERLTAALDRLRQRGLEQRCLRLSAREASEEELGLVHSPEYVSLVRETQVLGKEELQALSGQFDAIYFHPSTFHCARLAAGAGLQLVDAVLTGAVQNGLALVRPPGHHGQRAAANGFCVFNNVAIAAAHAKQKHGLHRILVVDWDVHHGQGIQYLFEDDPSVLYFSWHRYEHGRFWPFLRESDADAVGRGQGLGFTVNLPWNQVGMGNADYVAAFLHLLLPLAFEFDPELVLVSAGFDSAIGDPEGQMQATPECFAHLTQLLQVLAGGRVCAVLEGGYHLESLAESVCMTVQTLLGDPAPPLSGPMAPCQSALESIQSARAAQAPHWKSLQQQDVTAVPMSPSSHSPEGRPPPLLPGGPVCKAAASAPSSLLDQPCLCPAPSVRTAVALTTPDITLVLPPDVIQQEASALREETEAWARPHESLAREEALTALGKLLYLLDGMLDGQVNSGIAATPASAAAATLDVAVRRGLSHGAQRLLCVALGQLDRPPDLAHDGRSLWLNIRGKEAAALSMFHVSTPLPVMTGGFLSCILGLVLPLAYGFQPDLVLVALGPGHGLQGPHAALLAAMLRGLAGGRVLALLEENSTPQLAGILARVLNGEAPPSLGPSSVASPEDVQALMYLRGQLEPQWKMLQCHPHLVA
IC50 (Histone deacetylase 5) [µM],inhibition [2] [%],IC50 (Histone deacetylase 8) [µM],IC50 (Histone deacetylase 4) [µM],IC50 (Histone deacetylase 2) [µM],IC50 [3] [µM],Compound,Ratio IC50 [1]
> 50,< 20,1.3,> 50,> 50,> 50,Cn1cccc1C(=O)N1Cc2ccc(C(=O)NO)cc2C1,690
> 50,< 20,0.89,> 50,> 50,> 50,Cn1cccc1C(=O)N1CCCc2cc(C(=O)NO)ccc2C1,> 380
> 50,< 20,1.3,> 50,> 50,> 50,CC(C)(C)C(=O)N1Cc2ccc(C(=O)NO)cc2C1,340

# Second part, the compound before the results:
Compound,IC50 (Histone deacetylase 5) [µM],inhibition [2] [%],IC50 (Histone deacetylase 8) [µM],IC50 (Histone deacetylase 4) [µM],IC50 (Histone deacetylase 2) [µM],IC50 [3] [µM],Ratio IC50 [1]
Cn1cccc1C(=O)NCc1ccc(C(=O)NO)cc1,3.3,< 20,0.69,15,16,3.7,115
CC(C)(C)C(=O)N1CCc2cc(C(=O)NO)ccc2C1,> 50,< 20,2.1,> 50,> 50,> 50,1500
Cn1cccc1C(=O)N1CCc2cc(C(=O)NO)ccc2C1,> 50,< 20,2.1,> 50,> 50,> 50,500
